According to ChEMBL document CHEMBL4699419, “Antileishmanial assessment of isoxazole derivatives against L. donovani” (RSC Med Chem, 2020):
Active and inactive are the calls of the source. No cut-off for these calls is given here.

Assays:
Leishmania amazonensis [1] = experiment: Antileishmanial activity against promastigote form of Leishmania amazonensis; type: functional, organism-based
Leishmania amazonensis [2] = experiment: Antileishmanial activity against intracellular amastigote stage of Leishmania amazonensis; type: functional, organism-based
Leishmania donovani [3] = experiment: Antileishmanial activity against late log phase promastigote stage of Leishmania donovani MHOM/IN/80/Dd8 harboring luciferase reporter gene incubated for 72 hrs by Steady-Glo luminescence assay; type: functional, organism-based; settings: Leishmania donovani, MHOM/IN/80/Dd8, 72 h; read-out: IC50
How it was run: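 Luciferase-transfected promastigotes kept at 25 ± 1 °C in medium 199 + 10% heat-inactivated FCS + G418 (20 μg ml–1). Late-log cells (5 × 10^5 per well) grown 72 h with graded compound concentrations from DMSO, DMSO dilution controls. Aliquot mixed 1:1 with Steady-Glo, luminescence (RLU) read; % inhibition vs control. IC50 by Probit regression, three independent experiments.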

Leishmania donovani [4] = experiment: Antileishmanial activity against Leishmania donovani MHOM/IN/80/Dd8 promastigotes harboring luciferase reporter gene infected in mouse J774 cells assessed as inhibition of amastigote growth incubated for 72 hrs by Steady-Glo luminescence assay; type: functional, organism-based; settings: Leishmania donovani, MHOM/IN/80/Dd8, J774, 72 h; read-out: IC50
How it was run: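 J774A.1 mouse macrophages (2 × 10^5 per well, RPMI-1640 + 10% FCS, 37 °C CO2) infected after 24 h with stationary-phase luciferase-transgenic promastigotes at 1:10 macrophage:parasite; compounds in complete medium for 72 h at 37 °C. Medium swapped for PBS, Steady-Glo added, luminescence read; % inhibition vs untreated control RLU. IC50 by Probit log dose/response regression, three independent experiments.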

[5] = Cytotoxicity against mouse J774A1 cells assessed as reduction in cell viability incubated for 48 hrs by MTT assay; type: cell-based, J774.A1
How it was run: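 J774A.1 macrophages, 0.2 × 10^6 per well, incubated overnight at 37 °C in 5% CO2, then exposed to compounds in DMSO for 48 h, with DMSO dilutions as controls. Viability read by MTT formazan at 600 nm. CC50 = 50% viability reduction versus medium-only cells, from probit regression; three independent experiments.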

[6] = Selectivity index, ratio of CC50 for mouse J774.A1 cells to IC50 for amastigote form of Leishmania donovani MHOM/IN/80/Dd8; type: toxicity; settings: read-out: Ratio CC50/IC50
How it was run: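 Macrophages infected at a 1:10 ratio with stationary promastigotes, then treated 72 h at 37 °C; luminescence read with Steady-Glo. IC50 values from probit analysis.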

Leishmania donovani [7] = experiment: (§1) Antileishmanial activity against Leishmania donovani amastigotes infected in golden hamster assessed as reduction in parasite burden in spleen at 50 mg/kg, ip initiated after 2 days of pre-treatment biopsy administered for 5 days and measured on day 7 by giemsa staining based assay relative to control; type: functional; settings: for inhibition in vivo at 50 mg/kg: 168 h, time 7 day; for inhibition: time 7.0 day
How it was run: (§2)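 Male inbred golden hamsters, 40–45 g, infected with L. donovani. Animals with +1 infection on pre-treatment spleen biopsy randomized, five per group. Intraperitoneal dosing in a vehicle of 10% Tween-80/ethanol (70:30) in ddH2O, 10% final, began 2 days after biopsy and ran 5 consecutive days; vehicle-only controls. Giemsa-stained spleen biopsies taken on day 7 or 28; percentage inhibition computed from initial, treated and untreated-control amastigote counts.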

Leishmania donovani [8] = experiment: as §1, with “28” for “7”; type: functional; settings: for inhibition: time 28.0 day; for inhibition in vivo at 50 mg/kg: 672 h, time 28 day; how it was run: as §2

IC50 (Leishmania amazonensis [1]) [µM] | IC50 (Leishmania amazonensis [2]) [µM] | SMILES | IC50 (Leishmania donovani [3]) [µM] | IC50 (Leishmania donovani [4]) [µM] | CC50 at 48 h [5] [µM] | selectivity ratio [6] | inhibition in vivo at 50 mg/kg (Leishmania donovani [7]) [%] | inhibition (Leishmania donovani [8]) | inhibition (Leishmania donovani [7]) | inhibition in vivo at 50 mg/kg (Leishmania donovani [8]) [%]
18.3 | 2.9 | COc1cc(-c2cc(-c3cc(OC)c(OC)c(OC)c3)on2)cc(OC)c1OC | – | – | – | – | – | – | – | –
18.3 | 2.9 | COc1cc(-c2cc(-c3ccc4c(c3)OCO4)no2)cc(OC)c1OC | – | – | – | – | – | – | – | –
– | – | COC(=O)c1c(NCCNc2ccnc3cc(Cl)ccc23)noc1-c1ccc(Cl)cc1Cl | 1.86 | 0.85 | 3.45 | 4.05 | 19.3 | inactive | – | –
– | – | COC(=O)c1c(NCCCCNc2ccnc3cc(Cl)ccc23)noc1-c1ccccc1[N+](=O)[O-] | 1.95 | 8.63 | 77.7 | 8.99 | – | inactive | inactive | –
– | – | COC(=O)c1c(NCCNc2ccnc3cc(Cl)ccc23)noc1-c1ccc([N+](=O)[O-])cc1 | 1.87 | 0.91 | 3.79 | 4.16 | – | inactive | inactive | –
– | – | COC(=O)c1c(NCc2ccc(OC)cc2)noc1-c1ccc(Cl)cc1Cl | 3.09 | 23.9 | 34.6 | 1.5 | – | – | – | –
– | – | O=C(NCc1cccc(Br)c1)c1c([N+](=O)[O-])noc1-c1ccc(Cl)cc1Cl | 3.05 | 7.74 | 71.2 | 9.19 | – | – | – | –
– | – | COC(=O)c1c(NCCNc2cc(C(F)(F)F)nc3c(C(F)(F)F)cccc23)noc1-c1ccc(Cl)cc1Cl | 48.2 | 20.3 | 99 | 4.86 | – | – | – | –
– | – | COC(=O)c1c(NCc2ccc(Cl)cc2)noc1-c1ccc([N+](=O)[O-])cc1 | 3.79 | 7.88 | 78.3 | 9.93 | – | – | – | –
– | – | COC(=O)c1c([N+](=O)[O-])noc1-c1ccccc1F | 2.87 | 16.1 | – | 2.19 | 36 | inactive | – | –
– | – | COC(=O)c1c([N+](=O)[O-])noc1-c1cccc(-c2ncoc2C)c1 | 0.86 | 7.1 | 18.4 | 2.5 | – | – | – | –
– | – | COC(=O)c1c(NCCCN2CCOCC2)noc1-c1ccc(Cl)cc1Cl | 2.58 | 21.2 | 73 | 3.44 | – | – | – | –
– | – | COC(=O)c1c(NCc2ccc(Cl)cc2)noc1-c1ccc(Cl)cc1Cl | 14.1 | 3.1 | 176 | 56.6 | 29.2 | inactive | – | –
– | – | COC(=O)c1c([N+](=O)[O-])noc1-c1ccc(Cl)cc1Cl | 1.82 | 4.38 | 19.7 | 4.49 | 39.5 | – | – | 29
– | – | COc1ccc(CNC(=O)c2c([N+](=O)[O-])noc2-c2ccc(Cl)cc2)cc1OC | 3.05 | 3.22 | 106 | 33 | – | – | – | –
– | – | COC(=O)c1c(NCCNc2cc(C(F)(F)F)nc3c(C(F)(F)F)cccc23)noc1-c1ccc([N+](=O)[O-])cc1 | 10.1 | 18.1 | 73 | 4.03 | – | – | – | –
– | – | COC(=O)c1c(NCCCNc2ccnc3cc(Cl)ccc23)noc1-c1ccc([N+](=O)[O-])cc1 | 3.37 | 3.14 | 106 | 33.9 | – | – | – | –
– | – | O=C(NCc1cccc(Cl)c1Cl)c1c([N+](=O)[O-])noc1-c1ccc(Cl)cc1 | 2.9 | 19.6 | 73.7 | 3.76 | – | – | – | –
– | – | COC(=O)c1c([N+](=O)[O-])noc1-c1ccccc1Br | 0.34 | 32.2 | 34.8 | 1.08 | – | – | – | –
– | – | COC(=O)c1c(NCc2ccc(OC)c(OC)c2)noc1-c1ccc(Cl)cc1Cl | 4.49 | 2.37 | 7.58 | 3 | – | – | – | –

IC50 (Leishmania amazonensis [1]) [µM] | IC50 (Leishmania amazonensis [2]) [µM] | SMILES | IC50 (Leishmania donovani [3]) [µM] | IC50 (Leishmania donovani [4]) [µM] | CC50 at 48 h [5] [µM] | selectivity ratio [6] | inhibition in vivo at 50 mg/kg (Leishmania donovani [7]) [%] | inhibition (Leishmania donovani [8]) | inhibition (Leishmania donovani [7]) | inhibition in vivo at 50 mg/kg (Leishmania donovani [8]) [%]
– | – | COC(=O)c1c(NCCNc2ccnc3cc(Cl)ccc23)noc1-c1ccccc1[N+](=O)[O-] | 3.45 | 18.7 | 73.6 | 3.94 | – | – | – | –
– | – | COC(=O)c1c(NCc2ccc(Cl)cc2)noc1-c1cc2c(cc1[N+](=O)[O-])OCO2 | 15.5 | 4.59 | 33 | 7 | 13.5 | – | – | 2.08
– | – | COC(=O)c1c(NCCCCNc2ccnc3cc(Cl)ccc23)noc1-c1cc2c(cc1[N+](=O)[O-])OCO2 | 4.5 | 8.49 | 67.7 | 7.97 | 20 | – | – | 4.38
– | – | O=C(NCc1ccc(F)cc1)c1c([N+](=O)[O-])noc1-c1ccc(Cl)cc1 | 1.16 | 19.4 | 91.9 | 4.72 | – | – | – | –
– | – | O=C(NCCN1CCOCC1)c1c([N+](=O)[O-])noc1-c1ccc([N+](=O)[O-])cc1 | 2.83 | 21.9 | 76.5 | 3.49 | – | – | – | –
– | – | COc1ccc(CNC(=O)c2c([N+](=O)[O-])noc2-c2ccc(Cl)cc2)cc1 | 2.67 | 9.41 | 89.5 | 9.5 | – | – | – | –
– | – | CCCNC(=O)c1c([N+](=O)[O-])noc1-c1ccc([N+](=O)[O-])cc1 | 3.07 | 21.3 | 76.2 | 3.57 | – | – | – | –
– | – | COC(=O)c1c(NCc2ccc(C(C)(C)C)cc2)noc1-c1ccc([N+](=O)[O-])cc1 | 49.7 | 8.16 | 81.4 | 9.69 | – | – | – | –
– | – | COC(=O)c1c([N+](=O)[O-])noc1-c1cccc(-c2cnco2)c1 | 0.77 | 4.8 | 19.7 | 3.6 | – | – | – | –
– | – | COc1ccc(CNC(=O)c2c([N+](=O)[O-])noc2-c2ccc(Cl)cc2Cl)cc1OC | 5.24 | 1.95 | 81.8 | 41.9 | – | – | – | –
– | – | COC(=O)c1c(NCCCN2CCOCC2)noc1-c1cc2c(cc1[N+](=O)[O-])OCO2 | 27.8 | 17 | 65 | 3.82 | – | – | – | –
– | – | COC(=O)c1c(NCCCNc2ccnc3cc(Cl)ccc23)noc1-c1ccc(Cl)cc1Cl | 3.82 | 3.21 | 31.1 | 9.67 | 62 | – | – | 9.23
– | – | COC(=O)c1c([N+](=O)[O-])noc1-c1cc(-c2ccccc2Cl)n(-c2ccccc2)n1 | 0.76 | 21.2 | 79.9 | 3.76 | – | – | – | –
– | – | COC(=O)c1c(NCc2ccc(OC)cc2OC)noc1-c1ccc(Cl)cc1Cl | 8.34 | 5.48 | 32.1 | 6 | 50.9 | – | – | 38
– | – | COC(=O)c1c(NCCNc2ccnc3cc(Cl)ccc23)noc1-c1ccccc1F | 1.73 | 1.47 | 3.42 | 2.32 | – | – | – | –
– | – | COC(=O)c1c(NCCCCNc2ccnc3cc(Cl)ccc23)noc1-c1ccccc1F | 10.6 | 19.9 | 70.9 | 3.56 | – | – | – | –
– | – | COC(=O)c1c(NCc2ccccc2)noc1-c1ccc([N+](=O)[O-])cc1 | 3.9 | 13.8 | 85.4 | 6.16 | 44 | – | – | 75.2
– | – | CCN(CC)CCNc1noc(-c2ccc([N+](=O)[O-])cc2)c1C(=O)OC | 26 | 8.15 | 69.2 | 8.49 | – | – | – | –
– | – | COC(=O)c1c(NCCCNc2ccnc3cc(Cl)ccc23)noc1-c1cc2c(cc1[N+](=O)[O-])OCO2 | 7.75 | 16.1 | 73.6 | 4.55 | – | – | – | –
